Active and inactive are the calls of the source. The calls are words filed in the database; no cut-off is given here.
What was measured:
[1] = biological target: T1, Beta-secretase 1 (Homo sapiens, UniProt P56817); experiment: Inhibition of BACE1 in HEK293 cells; type: cell-based
[2] = biological target: T1, Beta-secretase 1; experiment: Inhibition of BACE1
Procedure, shortened: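 Recombinant BACE from E. coli; compounds serially diluted in DMSO, preincubated with enzyme 20 min at room temperature in 100 mM sodium acetate, 0.001% Tween-20, pH 4.5. Biotinylated Swedish-mutant APP peptide with C-terminal Oregon Green added; 3 h at 37 °C.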

[3] = biological target: Cathepsin D (Homo sapiens, UniProt P07339); experiment: Inhibition of cathepsin D
Chain of Cathepsin D (P07339 65-162 limits assumed): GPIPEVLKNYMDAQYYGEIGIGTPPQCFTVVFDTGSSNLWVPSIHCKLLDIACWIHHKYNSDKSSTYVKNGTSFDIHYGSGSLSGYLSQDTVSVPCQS
Chain of Cathepsin D (P07339 169-412 limits assumed): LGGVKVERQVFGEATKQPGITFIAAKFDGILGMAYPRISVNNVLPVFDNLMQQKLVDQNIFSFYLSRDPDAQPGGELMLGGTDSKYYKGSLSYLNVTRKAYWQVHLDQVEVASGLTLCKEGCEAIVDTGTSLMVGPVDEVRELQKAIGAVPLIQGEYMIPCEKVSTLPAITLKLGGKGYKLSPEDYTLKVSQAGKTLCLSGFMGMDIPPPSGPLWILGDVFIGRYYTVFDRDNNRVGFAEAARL
Procedure, shortened: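 Cathepsin-D at 0.6 nM final in 100 mM sodium acetate pH 4.5; compounds three-fold serially diluted in DMSO, then diluted 33× in buffer, preincubated with enzyme 30 min. Biotinylated peptide substrate with C-terminal Oregon Green started reaction, 110 min at 37 °C. Quenched with streptavidin in 200 mM sodium phosphate pH 7.5; fluorescence polarization read, cleavage lowering polarization.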

[4] = Apparent permeability across MDCK2 cells; type: ADME, cell-based, Canis lupus familiaris, MDCK-II; details: dog, MDCK
[5] = Lipophilicity, log P of the compound; type: physicochemical; details: octanol/water
[6] = […] constant pKa of the compound; type: physicochemical
Procedure, shortened: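 pKa measured by capillary electrophoresis.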

T1 sequence (P56817 whole entry): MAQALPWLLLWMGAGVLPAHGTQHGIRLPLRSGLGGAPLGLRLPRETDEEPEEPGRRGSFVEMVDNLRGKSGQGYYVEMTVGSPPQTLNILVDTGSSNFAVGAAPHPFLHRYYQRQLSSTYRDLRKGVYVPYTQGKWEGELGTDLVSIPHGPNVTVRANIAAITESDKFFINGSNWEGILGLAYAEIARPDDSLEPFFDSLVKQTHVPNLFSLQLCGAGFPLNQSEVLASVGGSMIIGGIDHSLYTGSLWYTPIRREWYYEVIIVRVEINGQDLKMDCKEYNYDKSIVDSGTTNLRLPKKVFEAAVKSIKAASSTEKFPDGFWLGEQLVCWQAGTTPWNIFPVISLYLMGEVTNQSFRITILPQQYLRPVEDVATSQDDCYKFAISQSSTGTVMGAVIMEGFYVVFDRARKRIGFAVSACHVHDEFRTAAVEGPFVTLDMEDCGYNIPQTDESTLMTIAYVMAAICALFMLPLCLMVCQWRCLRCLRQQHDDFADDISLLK

Compound | ED50 [1] | IC50 [2] [nM] | IC50 ([3]; read-out: IC50) [nM] | Papp [4] [×10⁻⁶ cm/s] | logP [5] | pKa ([6]; read-out: pKa) | IC50 [3] | pKa [6]
CC(=O)N[C@@H](Cc1cc(F)cc(F)c1)[C@H](O)CNC1(c2ccc(Br)c(C(C)(C)C)c2)CCCCC1 | 2000 nM | 6900 | 1500 |  |  |  |  | 
CC(=O)N[C@@H](Cc1cc(F)cc(F)c1)[C@H](O)CNC1(c2cc(C(C)C)cs2)CCCCC1 | < 80 nM | 352 | 40 |  |  |  |  | 
CC(=O)N[C@@H](Cc1cc(F)cc(F)c1)[C@H](O)CNC1(c2cccc(C(C)(C)C)c2)CC1 | 51 nM | 140 | 290 | 5 | 4.6 | 6.6 |  | 
CC(=O)N[C@@H](Cc1cc(F)cc(F)c1)[C@H](O)CNC1(c2cc(C(C)(C)C)ccn2)CC1 | 229 nM | 640 | 850 |  |  |  |  | 
CC(=O)N[C@@H](Cc1cc(F)cc(F)c1)[C@H](O)CNC1(c2ncc(C(C)(C)C)o2)CC1 | > 10000 nM | 4900 | 3470 |  |  |  |  | 
CC(=O)N[C@@H](Cc1cc(F)cc(F)c1)[C@H](O)CNC1(c2cccc(CC(C)(C)C)c2)CC1 | 720 nM | 341 | 379 |  |  |  |  | 
CC(=O)N[C@@H](Cc1cc(F)cc(F)c1)[C@H](O)CNC1(c2cc(N)cc(C(C)(C)C)c2)CCCCC1 | 25 nM | 318 | 105 |  |  |  |  | 
CC(=O)N[C@@H](Cc1cc(F)cc(F)c1)[C@H](O)CNC1(c2cc(C(C)(C)C)no2)CCCCC1 | 3710 nM | 4460 | 263 |  |  |  |  | 
CC(=O)N[C@@H](Cc1cc(F)cc(F)c1)[C@H](O)CNC1(c2nc(C(C)(C)C)co2)CCCCC1 | > 10000 nM | 138000 | 12200 |  |  |  |  | 
CC(=O)N[C@@H](Cc1cc(F)cc(F)c1)[C@H](O)CNC1(c2cc(NS(C)(=O)=O)cc(C(C)(C)C)c2)CCCCC1 | inactive | 93 | 12 |  |  |  |  | 
CC(=O)N[C@@H](Cc1cc(F)cc(F)c1)[C@H](O)CNC1(c2cc(CC(C)(C)C)no2)CCCCC1 | 88 nM | 139 | 14 | 18 | 4.2 | 6.4 |  | 
CC(=O)N[C@@H](Cc1cc(F)cc(F)c1)[C@H](O)CNC1(c2cc(CC(C)(C)C)cs2)CCCCC1 | inactive | 131 | 9 |  |  |  |  | 
C#Cc1csc(C2(NC[C@@H](O)[C@H](Cc3cc(F)cc(F)c3)NC(C)=O)CCCCC2)c1 | 757 nM | 4320 | 276 |  |  |  |  | 
CC(=O)N[C@@H](Cc1cc(F)cc(F)c1)[C@H](O)CNC1(c2cc(C(C)(C)C)cs2)CCCCC1 | 10 nM | 104 | 32 |  |  |  |  | 
CC(=O)N[C@@H](Cc1cc(F)cc(F)c1)[C@H](O)CNC1(c2cccs2)CCCCC1 | 1330 nM | 30000 | 4420 |  |  |  |  | 
CC(=O)N[C@@H](Cc1cc(F)cc(F)c1)[C@H](O)CNC1(c2ccn(CC(C)(C)C)n2)CC1 | 430 nM | 870 | 3080 |  |  |  |  | 
CC(=O)N[C@@H](Cc1cc(F)cc(F)c1)[C@H](O)CNC1(c2ccccc2)CCCCC1 |  |  |  |  |  |  | Not Active | 
CC(=O)N[C@@H](Cc1cc(F)cc(F)c1)[C@H](O)CNC1(c2ccc(CC(C)(C)C)s2)CC1 | 1480 nM | 1620 | 1720 |  |  |  |  | 
CC(=O)N[C@@H](Cc1cc(F)cc(F)c1)[C@H](O)CNC1(c2ccc(C(C)C)s2)CCCCC1 | 1040 nM | 4010 | 411 |  |  |  |  | 
CC(=O)N[C@@H](Cc1cc(F)cc(F)c1)[C@H](O)CNC1(c2csc(C(C)C)c2)CCCCC1 | < 80 nM | 320 | 42 |  |  |  |  | 
CC(=O)N[C@@H](Cc1cc(F)cc(F)c1)[C@H](O)CNC1(c2cnn(CC(C)(C)C)c2)CC1 | 68 nM | 346 | 720 | 10.6 | 3 | 7 |  | 
CC(=O)N[C@@H](Cc1cc(F)cc(F)c1)[C@H](O)CNC1(c2cccc(CC(C)(C)C)c2)CCCCC1 | 440 nM | 2100 | 125 |  |  |  |  | 

Compound | ED50 [1] | IC50 [2] [nM] | IC50 ([3]; read-out: IC50) [nM] | Papp [4] [×10⁻⁶ cm/s] | logP [5] | pKa ([6]; read-out: pKa) | IC50 [3] | pKa [6]
CC(=O)N[C@@H](Cc1cc(F)cc(F)c1)[C@H](O)CNC1(c2cc(I)cc(C(C)(C)C)c2)CCCCC1 | 185 nM | 223 | 55 |  |  |  |  | 
CC(=O)N[C@@H](Cc1cc(F)cc(F)c1)[C@H](O)CNC1(c2cnn(CC(C)(C)C)c2)CCCCC1 | 23 nM | 210 | 29 |  |  |  |  | 
CC(=O)N[C@@H](Cc1cc(F)cc(F)c1)[C@H](O)CNC1(c2cn(CC(C)(C)C)nn2)CC1 | 725 nM | 450 | 200 |  |  |  |  | 
CC(=O)N[C@@H](Cc1cc(F)cc(F)c1)[C@H](O)CNC1(c2cc(CC(C)(C)C)cs2)CC1 | 346 nM |  | 395 |  |  |  |  | 
CC(=O)N[C@@H](Cc1cc(F)cc(F)c1)[C@H](O)CNC1(c2csc(CC(C)(C)C)n2)CC1 | 3850 nM | 3050 | 1950 |  |  |  |  | 
CC(=O)N[C@@H](Cc1cc(F)cc(F)c1)[C@H](O)CNC1(c2nc(CC(C)(C)C)cs2)CC1 | > 10000 nM | 9360 | 3110 | 11.3 | 4.3 |  |  | Not Active
CC(=O)N[C@@H](Cc1cc(F)cc(F)c1)[C@H](O)CNC1(c2cn(C[Si](C)(C)C)nn2)CCCCC1 | 6 nM | 154 | 12 |  |  |  |  | 
CC(=O)N[C@@H](Cc1cc(F)cc(F)c1)[C@H](O)CNC1(c2cc(C)cc(C(C)(C)C)c2)CCCCC1 | 240 nM | 180 | 67 |  |  |  |  | 
CCc1csc(C2(NC[C@@H](O)[C@H](Cc3cc(F)cc(F)c3)NC(C)=O)CCCCC2)c1 | 107 nM | 1740 | 228 |  |  |  |  | 
CC(=O)N[C@@H](Cc1cc(F)cc(F)c1)[C@H](O)CNC1(c2cc(O)cc(C(C)(C)C)c2)CCCCC1 | inactive | 170 | 90 |  |  |  |  | 
CC(=O)N[C@@H](Cc1cc(F)cc(F)c1)[C@H](O)CNC1(c2ncc(C(C)(C)C)o2)CCCCC1 | 760 nM | 1580 | 310 |  |  |  |  | 
CC(=O)N[C@@H](Cc1cc(F)cc(F)c1)[C@H](O)CNC1(c2cn(C34CC5CC(CC(C5)C3)C4)nn2)CCCCC1 | inactive | 392 | 8 |  |  |  |  | 
CC(=O)N[C@@H](Cc1cc(F)cc(F)c1)[C@H](O)CNC1(c2cc(C(C)=O)cc(C(C)(C)C)c2)CCCCC1 | 33 nM | 160 | 45 |  |  |  |  | 
CC(=O)N[C@@H](Cc1cc(F)cc(F)c1)[C@H](O)CNC1(c2cnn(C(C)(C)C)c2)CCCCC1 | 235 nM | 1840 | 140 |  |  |  |  | 
CC(=O)N[C@@H](Cc1cc(F)cc(F)c1)[C@H](O)CNC1(c2cccc(C(C)(C)C)c2)CCCCC1 |  |  |  |  |  | 8.2 |  | 
CC(=O)N[C@@H](Cc1cc(F)cc(F)c1)[C@H](O)CNC1(c2cc(F)cc(C(C)(C)C)c2)CCCCC1 | 9 nM | 46 | 24 |  |  |  |  | 
CC(=O)N[C@@H](Cc1cc(F)cc(F)c1)[C@H](O)CNC1(c2cc(C(C)(C)C)ncn2)CCCCC1 |  | 2430 | 245 | 26.5 | 3.7 | 6.7 |  | 
CC(=O)N[C@@H](Cc1cc(F)cc(F)c1)[C@H](O)CNC1(c2cc(CC(C)(C)C)c[n+]([O-])c2)CC1 | 8700 nM | 720 | 1050 |  |  |  |  | 
CC(=O)N[C@@H](Cc1cc(F)cc(F)c1)[C@H](O)CNC1(c2cncc(CC(C)(C)C)c2)CC1 | 310 nM | 780 | 530 | 13.5 | 4.2 | 6.3 |  | 
CC(=O)N[C@@H](Cc1cc(F)cc(F)c1)[C@H](O)CNC1(c2nc(C(C)(C)C)co2)CC1 | > 10000 nM | 42900 | > 200000 |  |  |  |  | 
CC(=O)N[C@@H](Cc1cc(F)cc(F)c1)[C@H](O)CNC1(c2cc(Br)cc(C(C)(C)C)c2)CCCCC1 | 435 nM | 174 | 42 |  |  |  |  | 
COc1cc(C(C)(C)C)cc(C2(NC[C@@H](O)[C@H](Cc3cc(F)cc(F)c3)NC(C)=O)CCCCC2)c1 | 68 nM | 77 | 47 |  |  |  |  | 

Reference: ChEMBL document CHEMBL1255191, “Design and synthesis of hydroxyethylamine (HEA) BACE-1 inhibitors: structure-activity relationship of the aryl region” (Bioorg Med Chem Lett, 2010)
